Laboratory results as given in ChEMBL document CHEMBL1764995, “Design, synthesis, and evaluation of novel 3,6-diaryl-4-aminoalkoxyquinolines as selective agonists of somatostatin receptor subtype 2” (J Med Chem, 2011).

How the values were obtained:
[1] = molecular target: T1, Somatostatin receptor type 2 (Homo sapiens, UniProt P30874); test: Agonist activity at human SST2 expressed in CHO cells assessed as inhibition of forskolin-stimulated cAMP release after 40 mins by luminescence assay; format: functional, cell-based
T1 sequence (P30874 whole entry): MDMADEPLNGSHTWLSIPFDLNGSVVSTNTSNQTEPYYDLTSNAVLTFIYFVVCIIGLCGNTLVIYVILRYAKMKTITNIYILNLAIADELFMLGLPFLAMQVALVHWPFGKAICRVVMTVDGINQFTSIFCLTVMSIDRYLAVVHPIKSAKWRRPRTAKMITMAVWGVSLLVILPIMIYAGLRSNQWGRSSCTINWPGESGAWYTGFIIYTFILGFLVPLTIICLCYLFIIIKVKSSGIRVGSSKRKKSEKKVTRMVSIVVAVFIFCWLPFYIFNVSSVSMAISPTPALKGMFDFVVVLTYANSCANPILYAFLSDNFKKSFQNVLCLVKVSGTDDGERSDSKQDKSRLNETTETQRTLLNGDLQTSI

Homo sapiens [2] = species on record: Homo sapiens; test: Selectivity for human SST2 over human SST3
In short: (§1)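 Human sst1, sst2, sst3, sst4 or sst5 stably expressed in CHO cells; membrane displacement of 0.1 nM 125I-somatostatin-14 by compound 0-10000 nM, 30 min tracer preincubation then 3 h at room temperature, filtration and scintillation counting; selectivity taken from the binding values across subtypes.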

Homo sapiens [3] = species on record: Homo sapiens; test: Selectivity for human SST2 over human SST1; in short: as §1
[4] = Half life in dog at 2 mg/kg, iv and 10 mg/kg, po; format: ADME, organism-based, Canis lupus familiaris; conditions: in vivo
[5] = molecular target: T1, Somatostatin receptor type 2; test: Displacement of I125-somatostatin-14 from human SST2 expressed in CHO cells after 3 hrs by scintillation counting; format: cell-based
Homo sapiens [6] = species on record: Homo sapiens; test: Selectivity for human SST2 over human SST5; in short: as §1
[7] = Volume of distribution at steady state in dog at 2 mg/kg, iv and 10 mg/kg, po; format: ADME, organism-based, Canis lupus familiaris; conditions: in vivo, read-out: Vdss
[8] = Plasma clearance in dog at 2 mg/kg, iv and 10 mg/kg, po; format: ADME, organism-based, Canis lupus familiaris
[9] = molecular target: T2, Gonadotropin-releasing hormone receptor (Homo sapiens, UniProt P30968); test: Antagonist activity at GnRH receptor by GnRH; format: functional
T2 sequence (P30968 whole entry): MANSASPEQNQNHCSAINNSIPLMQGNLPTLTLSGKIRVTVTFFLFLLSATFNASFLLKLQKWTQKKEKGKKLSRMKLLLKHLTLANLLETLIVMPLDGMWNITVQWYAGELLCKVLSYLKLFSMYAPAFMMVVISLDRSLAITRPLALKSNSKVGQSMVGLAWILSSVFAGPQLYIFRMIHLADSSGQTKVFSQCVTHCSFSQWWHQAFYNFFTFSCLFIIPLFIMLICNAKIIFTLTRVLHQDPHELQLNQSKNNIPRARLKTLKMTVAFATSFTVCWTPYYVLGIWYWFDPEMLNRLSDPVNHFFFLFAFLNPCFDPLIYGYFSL

[10] = Half life in rat at 2 mg/kg, iv and 10 mg/kg, po; format: ADME, organism-based; conditions: in vivo
[11] = Oral bioavailability in rat at 2 mg/kg, iv and 10 mg/kg, po iv; format: ADME, organism-based; conditions: in vivo
[12] = Plasma clearance in rat at 2 mg/kg, iv and 10 mg/kg, po; format: ADME, organism-based
[13] = Volume of distribution at steady state in rat at 2 mg/kg, iv and 10 mg/kg, po; format: ADME, organism-based; conditions: in vivo, read-out: Vdss
[14] = Volume of distribution at steady state in rat at 2 mg/kg, iv and 5 mg/kg, po; format: ADME, organism-based; conditions: in vivo, read-out: Vdss
[15] = Volume of distribution at steady state in dog at 0.125 mg/kg, iv; format: ADME, organism-based, Canis lupus familiaris; design: dose 0.125 mg/kg, route intravenous; conditions: in vivo, read-out: Vdss
In short: (§2)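 Dog PK after 0.125 mg/kg iv; plasma clearance (mL/min/kg), half-life (h) and steady-state volume of distribution (L/kg).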

Rattus norvegicus [16] = test: Antiangiogenic activity against laser-induced choroidal neovascularization rat model assessed as reduction in neovascular lesion area, intraocular administered once every 4 days; format: functional, organism-based; conditions: Eye
In short: (§3)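 Laser-induced choroidal neovascularization in male Brown Norway rats (175-225 g). After lasering and topical 0.5% proparacaine, 5 μL vehicle (5% ethanol in PBS) or compound injected intravitreally 3 mm posterior to iris on days 0, 4 and 8; neovascular lesion area measured.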

Rattus norvegicus [17] = test: Inhibition of secretagogue-induced growth hormone release in Wistar rat assessed as reduction in plasma growth hormone area under the curve at 0.2 mg/kg, iv treated 50 mins before secretagogue challenge measured after every 5 to 15 mins; format: functional; design: scale not given: the % may be the effect or the level left
In short: (§4)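 Female Wistar rats (200-250 g) with jugular and carotid cannulas, pentobarbital-anesthetized (50 mg/kg ip); vehicle or compound given iv via jugular cannula, GH secretagogue (10 μg/kg iv) 50 min later.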

[18] = Half life in rat at 2 mg/kg, iv and 5 mg/kg, po; format: ADME, organism-based; conditions: in vivo
[19] = Plasma clearance in rat at 2 mg/kg, iv and 5 mg/kg, po; format: ADME, organism-based
[20] = Oral bioavailability in rat at 2 mg/kg, iv and 5 mg/kg, po; format: ADME, organism-based; conditions: in vivo
[21] = Aqueous solubility of the compound; format: physicochemical; conditions: buffer
Rattus norvegicus [22] = test: Inhibition of secretagogue-induced growth hormone release in Wistar rat assessed as reduction in plasma growth hormone area under the curve at 2 mg/kg, iv treated 50 mins before secretagogue challenge measured after every 5 to 15 mins; format: functional; design: scale not given: the % may be the effect or the level left; in short: as §4
[23] = Half life in dog at 0.125 mg/kg, iv; format: ADME, organism-based, Canis lupus familiaris; design: dose 0.125 mg/kg, route intravenous; conditions: in vivo; in short: as §2
Rattus norvegicus [24] = test: Antiangiogenic activity against laser-induced choroidal neovascularization rat model assessed as reduction in neovascular lesion area at 5 ug, intraocular administered once every 4 days; format: functional; design: scale not given: the % may be the effect or the level left; in short: as §3
[25] = Plasma clearance in dog at 0.125 mg/kg, iv; format: ADME, organism-based, Canis lupus familiaris; design: dose 0.125 mg/kg, route intravenous; in short: as §2
Rattus norvegicus [26] = test: Inhibition of secretagogue-induced growth hormone release in iv dosed Wistar rat plasma after 50 mins before secretagogue challenge measured after every 5 to 15 mins; format: functional, organism-based; in short: as §4
Rattus norvegicus [27] = test: Antiangiogenic activity against laser-induced choroidal neovascularization rat model assessed as reduction in neovascular lesion area at 15 ug, intraocular administered once every 4 days; format: functional; design: scale not given: the % may be the effect or the level left; in short: as §3

| SMILES | IC50 [1] | Ki [5] | further results |
| --- | --- | --- | --- |
| Cc1cc(C)cc(-c2cnc3cc(Cl)c(-c4ccc(=O)[nH]c4)cc3c2OCC[C@H]2CCCCN2)c1 | 0.29 nM | 0.27 nM | fold change (FC) (Homo sapiens [2]): > 1000; fold change (FC) (Homo sapiens [3]): > 1000; half-life [4]: 0.55 h; fold change (FC) (Homo sapiens [6]): > 1000; Vd [7]: 0.094 L/kg; clearance [8]: 5 mL/min/kg |
| Cc1cc(C)cc(-c2cnc3cc(Cl)c(-c4ccc(N)nc4)cc3c2OCC[C@H]2CCCCN2)c1 | 34 nM | 0.6 nM | – |
| COc1ccc(-c2cc3c(OCC[C@H]4CCCCN4)c(-c4cc(C)cc(C)c4)cnc3cc2Cl)cn1 | 50 nM | 0.65 nM | – |
| Cc1cc(C)cc(-c2c(OCCC3CCCCN3)c3cc(-c4ccncn4)c(Cl)cc3[nH]c2=O)c1 (configuration not stated) | – | 1400 nM | IC50 [9]: 3.2 nM |
| OCc1cccc(-c2ccc3ncc(-c4cccc(CO)c4)c(OCC[C@H]4CCCCN4)c3c2)c1 | 11 nM | 0.13 nM | – |
| Cc1cc(C)cc(-c2cnc3cc(Cl)c(-c4cnn(C)c4)cc3c2OCC[C@H]2CCCCN2)c1 | – | – | half-life [10]: 3.7 h; bioavailability [11]: 27%; fold change (FC) (Homo sapiens [2]): > 1000; fold change (FC) (Homo sapiens [3]): > 1000; fold change (FC) (Homo sapiens [6]): > 1000; clearance [12]: 14 mL/min/kg; Vd [13]: 3.1 L/kg |
| Cc1cc(C)cc(-c2c(OCC[C@H]3CCCCN3)c3cc(-c4ccc(F)cc4)c(Cl)cc3[nH]c2=O)c1 | – | 1.5 nM | – |
| Cc1cc(C)cc(-c2cnc3cc(Cl)c(C(=O)Nc4ccncn4)cc3c2OCC[C@H]2CCCCN2)c1 | – | 20 nM | IC50 [9]: 2440 nM |
| Cn1cc(-c2cc3c(OCC[C@H]4CCCCN4)c(-c4cccc(CO)c4)cnc3cc2Cl)cn1 | 8.3 nM | 0.13 nM | – |

The next lines start with results.

| IC50 [1] | Ki [5] | SMILES | further results |
| --- | --- | --- | --- |
| 20 nM | 0.11 nM | Cc1cc(C)cc(-c2cnc3cc(Cl)c(-c4ccncc4)cc3c2OCC[C@H]2CCCCN2)c1 | – |
| 0.39 nM | 0.038 nM | Cc1cc(C)cc(-c2cnc3cc(Cl)c(-c4cccc(C(N)=O)c4)cc3c2OCC[C@H]2CCCCN2)c1 | – |
| 13 nM | 0.1 nM | Cc1cc(C)cc(-c2cnc3cc(Cl)c(-c4ccc(CO)cc4)cc3c2OCC[C@H]2CCCCN2)c1 | – |
| 8.3 nM | 0.13 nM | Cc1cc(C)cc(-c2cnc3cc(Cl)c(-c4cccnc4)cc3c2OCC[C@H]2CCCCN2)c1 | – |
| 0.38 nM | 0.08 nM | Cc1cc(C)cc(-c2cnc3cc(Cl)c(-c4ccc(O)cc4)cc3c2OCC[C@H]2CCCCN2)c1 | – |
| 11 nM | 0.13 nM | Cc1cc(C)cc(-c2cnc3cc(Cl)c(-c4ccc(Cl)nc4)cc3c2OCC[C@H]2CCCCN2)c1 | – |
| 1.1 nM | 0.037 nM | Cc1cc(C)cc(-c2cnc3cc(Cl)c(-c4cccc(O)c4)cc3c2OCC[C@H]2CCCCN2)c1 | – |
| 4.7 nM | 0.12 nM | Cc1cc(C)cc(-c2cnc3cc(Cl)c(-c4ccc(F)nc4)cc3c2OCC[C@H]2CCCCN2)c1 | – |
| 0.38 nM | 0.08 nM | Cc1cc(C)cc(-c2cnc3cc(Cl)c(-c4cccc(C(N)=O)c4)cc3c2OCCCN)c1 | – |
| 4.8 nM | 0.025 nM | Cc1cc(C)cc(-c2cnc3cc(Cl)c(-c4cccc(O)c4)cc3c2OCCCN)c1 | Vd [14]: 9.4 L/kg; Vd [15]: 5.7 L/kg; Activity (Rattus norvegicus [16]): Dose-dependent effect; Activity (Rattus norvegicus [17]): 38%; half-life [18]: 2.9 h; clearance [19]: 52 mL/min/kg; bioavailability [20]: 17%; solubility [21]: Insoluble; Activity (Rattus norvegicus [22]): 91%; half-life [23]: 11 h; Activity (Rattus norvegicus [24]): 35%; clearance [25]: 7.1 mL/min/kg; inhibition (Rattus norvegicus [26]): Dose-dependent effect; Activity (Rattus norvegicus [27]): 53% |
